Experimental data from ChEMBL document CHEMBL1121573, “2-(Aminomethyl)phenols, a new class of saluretic agents. 1. Effects of nuclear substitution” (J Med Chem, 1980).
Where “and” joins values, the source holds several entries; their conditions need not be identical. Identical values can stand only once.

Tests used:
Rattus norvegicus [1] = test: Oral diuretic activity was evaluated by measuring Na+ excretion in Rat at 9 mg/kg after […] (0-5 hr); format: ADME, organism-based, Urine; set-up: dose 9 mg/kg; conditions: in vivo, ip
How it was run: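 Female Charles-River rats (150–170 g) were kept overnight on a sugar diet with water ad libitum. Compound was dissolved in DMF, then diluted with water containing Tween 80 (3 drops/100 mL) to a final 4% DMF, and given po in 5.0 mL. Rats were housed three per metabolism cage. Urine from 0–5 h was analysed for Na+, K+ and Cl−, with concurrent placebo controls. Values are mequiv × 100 per cage, geometric mean of three cages per dose.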

Canis familiaris [2] = test: Oral diuretic activity was evaluated by measuring Na+ excretion in dog at 0.3 mg/kg after ip administration (0-6 hr); format: ADME, organism-based, Canis lupus familiaris, Urine; set-up: dose 0.3 mg/kg, route intraperitoneal; conditions: in vivo
How it was run: (§1)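 Spontaneous urine was pooled with bladder urine collected by catheterization at 6 h. Volume was measured and Na+, K+ and Cl− were determined by standard methods. Values are geometric means.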

Canis familiaris [3] = test: Oral diuretic activity was evaluated by measuring Na+ excretion in dog at 10 mg/kg after ip administration (0-6 hr); format: ADME, organism-based, Canis lupus familiaris, Urine; set-up: dose 10 mg/kg, route intraperitoneal; conditions: in vivo; how it was run: as §1
Canis familiaris [4] = test: Oral diuretic activity was evaluated by measuring Na+ excretion in dog at 1 mg/kg after ip administration (0-6 hr); format: ADME, organism-based, Canis lupus familiaris, Urine; set-up: dose 1 mg/kg, route intraperitoneal; conditions: in vivo; how it was run: as §1
Canis familiaris [5] = test: Oral diuretic activity was evaluated by measuring K+ excretion in dog at 5 mg/kg after ip administration (0-6 hr); format: ADME, organism-based, Canis lupus familiaris, Urine; set-up: dose 5 mg/kg, route intraperitoneal; conditions: in vivo; how it was run: as §1
Canis familiaris [6] = test: Oral diuretic activity was evaluated by measuring Na+ excretion in dog at 5 mg/kg after ip administration (0-6 hr); format: ADME, organism-based, Canis lupus familiaris, Urine; set-up: dose 5 mg/kg, route intraperitoneal; conditions: in vivo; how it was run: as §1
Canis familiaris [7] = test: Salidiuretic activity in dog following i.v. dosing at 5 mg/kg; format: functional, Canis lupus familiaris, Urine; set-up: unit not given beside the values; conditions: route intravenous
How it was run: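 Conditioned female mongrel dogs, postabsorptive, got a 500 mL oral water load 1 h before pentobarbital anesthesia (30 mg/kg iv). After replicate 15-min control collections, compound was given as an iv stat injection.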

Rattus norvegicus [8] = test: Oral diuretic activity was evaluated by measuring K+ excretion in Rat at 3 mg/kg […] (0-5 hr); format: ADME, organism-based, Urine; set-up: dose 3 mg/kg
How it was run: (§2)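 Female Charles-River rats (150–170 g) were kept overnight on a sugar diet with water ad libitum. Test substance was dissolved in DMF and diluted with water containing Tween 80 to a final 4% DMF vehicle, then given po in 5.0 mL. Rats were housed three per metabolism cage, and 0–5 h urine was assayed for Na⁺, K⁺ and Cl⁻ alongside concurrent placebo groups. Values are mequiv × 100 per cage, geometric means of three cages per dose.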

Rattus norvegicus [9] = test: Oral diuretic activity was evaluated by measuring K+ excretion in Rat at 81 mg/kg after […] (0-5 hr); format: ADME, organism-based, Urine; set-up: dose 81 mg/kg; how it was run: as §2
Rattus norvegicus [10] = test: Oral diuretic activity was evaluated by measuring K+ excretion in Rat at 9 mg/kg […] (0-5 hr); format: ADME, organism-based, Urine; set-up: dose 9 mg/kg; how it was run: as §2
Canis familiaris [11] = test: Oral diuretic activity was evaluated by measuring K+ excretion in dog at 0.3 mg/kg after […] (0-6 hr); format: ADME, organism-based, Canis lupus familiaris, Urine; set-up: dose 0.3 mg/kg, route intraperitoneal; conditions: in vivo
Canis familiaris [12] = test: Oral diuretic activity was evaluated by measuring K+ excretion in dog at 10 mg/kg after ip administration (0-6 hr); format: ADME, organism-based, Canis lupus familiaris, Urine; set-up: dose 10 mg/kg, route intraperitoneal; conditions: in vivo; how it was run: as §1
Canis familiaris [13] = test: Oral diuretic activity was evaluated by measuring K+ excretion in dog at 1 mg/kg after ip administration (0-6 hr); format: ADME, organism-based, Canis lupus familiaris, Urine; set-up: dose 1 mg/kg, route intraperitoneal; conditions: in vivo; how it was run: as §1
Rattus norvegicus [14] = test: Evaluated for salidiuretic activity measured as sodium ion excretion in Rat, administered orally at a dose of 50 mg/kg; format: functional, Urine; set-up: unit not given beside the values; conditions: route oral
How it was run: (§3)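 Female Charles-River rats (150–170 g), overnight on sugar diet with water ad libitum. Compound dissolved in DMF, diluted with water containing Tween 80 (final 4% DMF), given po in 5.0 mL; concurrent vehicle placebo. Three rats per metabolism cage; 0–5 h urine analysed for Na+, K+, Cl-. Values: mequiv × 100 per cage, geometric means of three cages per dose; scored 0–6 by Na+.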

[15] = Compound administered orally at a dose of 5 mg/kg was evaluated for salidiuretic activity measured as sodium ion excretion in Rat; format: organism-based; set-up: dose 5 mg/kg; conditions: Urine; how it was run: as §3
Rattus norvegicus [16] = test: Compound administered orally at a dose of 81 mg/kg was evaluated for salidiuretic activity measured as sodium ion excretion in Rat; format: ADME, organism-based, Urine; set-up: dose 81 mg/kg, route oral; unit not given beside the values; conditions: in vivo, po; how it was run: as §3
Canis familiaris [17] = test: Oral diuretic activity was evaluated by measuring Cl- excretion in dog at 5 mg/kg after […] (0-6 hr); format: ADME, organism-based, Canis lupus familiaris, Urine; set-up: dose 5 mg/kg, route intraperitoneal; conditions: in vivo
Rattus norvegicus [18] = test: Oral diuretic activity was evaluated by measuring K+ excretion in Rat at 27 mg/kg […] (0-5 hr); format: ADME, organism-based, Urine; set-up: dose 27 mg/kg; how it was run: as §2
[19] = Evaluated for salidiuretic activity measured as sodium ion excretion in Rat, administered orally at a dose of 16.5 mg/kg; format: organism-based; set-up: dose 16.5 mg/kg; conditions: Urine; how it was run: as §3
Rattus norvegicus [20] = test: Oral diuretic activity was evaluated by measuring Cl- excretion in Rat at 27 mg/kg […] (0-5 hr); format: ADME, organism-based, Urine; set-up: dose 27 mg/kg; conditions: in vivo
Rattus norvegicus [21] = test: Oral diuretic activity was evaluated by measuring Cl- excretion in Rat at 3 mg/kg […] (0-5 hr); format: ADME, organism-based, Urine; set-up: dose 3 mg/kg, route intraperitoneal; conditions: in vivo
Canis familiaris [22] = test: Oral diuretic activity was evaluated by measuring Cl- excretion in dog at 0.3 mg/kg after […] (0-6 hr); format: ADME, organism-based, Canis lupus familiaris, Urine; set-up: dose 0.3 mg/kg, route intraperitoneal; conditions: in vivo
Canis familiaris [23] = test: Oral diuretic activity was evaluated by measuring Cl- excretion in dog at 10 mg/kg after […] (0-6 hr); format: ADME, organism-based, Canis lupus familiaris, Urine; set-up: dose 10 mg/kg, route intraperitoneal; conditions: in vivo
Canis familiaris [24] = test: Oral diuretic activity was evaluated by measuring Cl- excretion in dog at 1 mg/kg after […] (0-6 hr); format: ADME, organism-based, Canis lupus familiaris, Urine; set-up: dose 1 mg/kg, route intraperitoneal; conditions: in vivo
Rattus norvegicus [25] = species on record: Rattus norvegicus; test: Time taken for the decrease in arterial pressure was measured; format: functional, Artery
Rattus norvegicus [26] = test: Maximum fall in mean arterial blood pressure was measured in SH rats when compound was administered at 10 mg/kg perorally; format: functional; conditions: route oral
Rattus norvegicus [27] = test: Maximum fall in mean arterial blood pressure was measured in SH rats when compound was administered at 20 mg/kg perorally; format: functional; conditions: route oral
Rattus norvegicus [28] = test: Maximum fall in mean arterial blood pressure was measured in SH rats when compound was administered at 40 mg/kg perorally; format: functional; conditions: route oral

## NS(=O)(=O)c1cc2c(cc1Cl)NCNS2(=O)=O [HYDROCHLOROTHIAZIDE]
Rattus norvegicus [1]
  Diuretic activity: 1.12
Canis familiaris [2]
  Diuretic activity: 5.4
Canis familiaris [3]
  Diuretic activity: 19.6
Canis familiaris [4]
  Diuretic activity: 16.4
Canis familiaris [5]
  Diuretic activity: 7.4
Canis familiaris [6]
  Diuretic activity: 18.8
Canis familiaris [7]
  Diuretic activity: 250
Rattus norvegicus [8]
  Diuretic activity: 0.34
Rattus norvegicus [9]
  Diuretic activity: 0.37
Rattus norvegicus [10]
  Diuretic activity: 0.38
Canis familiaris [11]
  Diuretic activity: 1.98
Canis familiaris [12]
  Diuretic activity: 7.1
Canis familiaris [13]
  Diuretic activity: 4.8
Rattus norvegicus [14]
  Diuretic activity: 1.8
[15]
  Diuretic activity: 0.4
Rattus norvegicus [16]
  Diuretic activity: 2.4
Canis familiaris [17]
  Diuretic activity: 26.3
Rattus norvegicus [18]
  Diuretic activity: 0.34
[19]
  Diuretic activity: 0.6
Rattus norvegicus [20]
  Diuretic activity: 1.56
Rattus norvegicus [21]
  Diuretic activity: 1.54
Canis familiaris [22]
  Diuretic activity: 8.57
Canis familiaris [23]
  Diuretic activity: 22.9
Canis familiaris [24]
  Diuretic activity: 22
Rattus norvegicus [25]
  Duration: >8 h and 12 h
Rattus norvegicus [26]
  MAP: 14 mmHg
Rattus norvegicus [27]
  MAP: 25 mmHg
Rattus norvegicus [28]
  MAP: 26 mmHg
